From article PMC9054070 (RSC Advances, 2020)
Where “and” joins values, the source holds several entries; their conditions need not be identical. Equal entries are not always repeated. Where two headings read alike, the source gives them in different places.

Tests used:
MCF-7 cell line = experiment: Cytotoxic screening using MTT assay, MCF-7; assay type: cell-based
Procedure, shortened: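 MTT cytotoxicity read-out on MCF-7 cells; IC50 from a sigmoidal log-concentration curve; 5-fluorouracil run alongside as reference drug.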

HepG2 cell line = experiment: Cytotoxic screening using MTT assay, HepG2; assay type: cell-based; conditions: Homo sapiens, HepG2, 48 h, read-out: IC50 (μM) HepG2
normal cell line GMSC = experiment: Cytotoxic screening using MTT assay, normal cell line GMSC; assay type: cell-based; conditions: read-out: IC50 (μM) GMSC
[1] = tested on: Ehrlich Ascites Carcinoma (EAC); experiment: In vivo anti-tumor activity in EAC-bearing mice; conditions: for percentage MST ratio (T/C%) / percentage increase in life span (ILS%): compared to EAC control; for percentage cell growth inhibition (CGI%) / tumor volume / total tumor cell count / packed cell volume (PCV%): day 18; for tumor volume: EAC control 19.5 mL; for total tumor cell count: EAC control 19.9; for packed cell volume (PCV%): EAC control 36.72%
[2] = Homo sapiens, MCF7, 48 h, read-out: IC50 (μM) MCF-7, MTT assay, 48 h treatment
[3] = read-out: IC50 (μM) MCF-7, MTT assay, 48 h treatment

Row | SMILES | IC50 (MCF-7 cell line; [2]) | IC50 (HepG2 cell line) | IC50 (normal cell line GMSC; 48 h) | further results
1 | O=c1[nH]ncc2c1[nH]c1ccccc12 [Compound 2, 3,5-Dihydro-4H-pyridazino[4,5-b]indol-4-one] | 9.43 µM | 22.8 µM | – | –
2 | N#CCCn1ncc2c3ccccc3n(CCC#N)c2c1=O [Compound 3, 3,3′-(4-oxo-3H-pyridazino[4,5-b]indole-3,5(4H)-diyl)dipropanenitrile] | – | > 50 µM | – | –
3 | C=CCn1c2ccccc2c2cn[nH]c(=O)c21 [Compound 5, 5-Allyl-3,5-dihydro-4H-pyridazino[4,5-b]indol-4-one] | > 50 µM | > 50 µM | > 50 µM | –
4 | O=c1[nH]cc(F)c(=O)[nH]1 [Compound 5-FU, reference compound] | – | – | – | percentage MST ratio (T/C%) ([1]; EAC-bearing mice): 166%; percentage increase in life span (ILS%) ([1]; EAC-bearing mice): 66%; percentage cell growth inhibition (CGI%) ([1]; ascetic peritoneal fluid): 38.67%; tumor volume ([1]; ascetic peritoneal fluid): 12.6 mL; total tumor cell count ([1]; ascetic peritoneal fluid): 12.2 × 10^7 cells per mL; packed cell volume (PCV%) ([1]; ascetic peritoneal fluid): 23.78%; IC50 (MCF-7 cell line; [3]): 6.98 µM; IC50 (normal cell line GMSC; MTT assay, 48 h treatment, normal cell line): > 50 µM
5 | O=c1[nH]ncc2c3ccccc3n(Cc3ccccc3)c12 [Compound 6, 5-Benzyl-3,5-dihydro-4H-pyridazino[4,5-b]indol-4-one] | 29.5 µM | – | > 50 µM | –
6 | C=CCn1ncc2c3ccccc3n(CC=C)c2c1=O [Compound 8, 3,5-Diallyl-3,5-dihydro-4H-pyridazino[4,5-b]indol-4-one] | 17 µM | – | – | –
7 | O=c1c2c(cnn1Cc1ccccc1)c1ccccc1n2Cc1ccccc1 [Compound 9, 3,5-Dibenzyl-3,5-dihydro-4H-pyridazino[4,5-b]indol-4-one] | > 50 µM | – | – | –
8 | CCOC(=O)Cn1c2ccccc2c2cn[nH]c(=O)c21 [Compound 10, Ethyl 2-(4-oxo-3,4-dihydro-5H-pyridazino[4,5-b]indol-5-yl)acetate] | 12.4 µM | 36.7 µM | > 50 µM | –
9 | CCOC(=O)Cn1ncc2c3ccccc3n(CC(=O)OCC)c2c1=O [Compound 11, Diethyl 2,2′-(4-oxo-3H-pyridazino[4,5-b]indole-3,5(4H)-diyl)diacetate] | 9.07 µM | 18.8 µM | > 50 µM | –
10 | NNC(=O)Cn1c2ccccc2c2cn[nH]c(=O)c21 [Compound 12, 2-(4-Oxo-3,4-dihydro-5H-pyridazino[4,5-b]indol-5-yl)acetohydrazide] | 4.24 µM | 12.8 µM | > 50 µM | percentage MST ratio (T/C%) ([1]; EAC-bearing mice): 172%; percentage increase in life span (ILS%) ([1]; EAC-bearing mice): 72%; percentage increase in body weight (IBW%) ([1]; EAC-bearing mice, untreated EAC control 43.65%): 19.27% and 15.56%; percentage cell growth inhibition (CGI%) ([1]; ascetic peritoneal fluid): 50.74%; percentage of viable cells ([1]; ascetic peritoneal fluid, day 18, trypan blue exclusion, EAC control 91.9%): 59.6%; tumor volume ([1]; ascetic peritoneal fluid): 11.9 mL; total tumor cell count ([1]; ascetic peritoneal fluid): 9.8 × 10^7 cells per mL; packed cell volume (PCV%) ([1]; ascetic peritoneal fluid): 19.32%; IC50 (MCF-7 cell line; [3]): 4.25 µM
